From paper PMC5409837 (Science translational medicine, 2017)
Where two headings read alike, the source gives them in different places.

Legend:
[1] = tested on: hiPSC-CMs; assay: Patch clamp electrophysiology; type: cell-based, human; details: two hour treatment; for action potential duration: clinically-relevant concentrations
[2] = tested on: hiPSCs; type: cell-based, human
[3] = tested on: hiPSC-CMs; assay: High-throughput hiPSC-CM contractility assessment; type: cell-based, human; details: for alterations in beating rate relative to LD50: commercially-available healthy control hiPSC-CMs, 72 hour treatment
[4] = tested on: VEGFR2 and PDGFRα phosphorylation; details: hiPSC-CMs
[5] = Clinical cardiotoxicity in patients; type: in vivo, human; details: sunitinib first-line, axitinib second-line treatment
[6] = tested on: hiPSC-CMs; assay: Calcium imaging of hiPSC-CMs; type: cell-based, human; details: 2 hour treatment; for beat rate (calcium imaging) / calcium transient duration: clinically-relevant concentrations
Outline: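 hiPSC-CMs (day 30–40 post-differentiation) reseeded on Matrigel-coated chamber slides and exposed to test compound for 2 hours; compound stocks in DMSO at 10 mM. Cells loaded with 5 μM Fluo-4 AM plus 0.02% Pluronic F-127 in Tyrode's solution for 15 min at 37°C, then washed. Spontaneous Ca2+ transients recorded at 37°C by confocal single-cell line scan.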

[7] = tested on: hiPSC-CMs; details: for LD50: hiPSC-CMs, 72 hour TKI treatment, PrestoBlue cell viability assay
[8] = tested on: INSR and IGF1R phosphorylation; assay: Human Phospho-RTK Array in hiPSC-CMs: INSR and IGF1R; type: cell-based; details: for INSR and IGF1R phosphorylation: 0-1 μM, 72 hours
[9] = patients, cited from earlier work
[10] = tested on: hiPSC-CMs; type: cell-based; details: for rescue of ponatinib toxicity (hiPSC-CM viability): co-treatment with ponatinib, 72 hours, CellTiter-Glo
[11] = tested on: Akt protein network; assay: Human Phospho-Kinase Antibody Array in hiPSC-CMs after IGF1 or insulin; type: cell-based; details: 12 hour IGF1 or insulin treatment
[12] = tested on: hiPSC-CFs; assay: TKI cytotoxicity in hiPSC-derived cardiac fibroblasts; type: cell-based
[13] = tested on: hiPSC-CMs; details: cited from earlier work
[14] = tested on: hiPSC-ECs; assay: TKI cytotoxicity in hiPSC-derived endothelial cells; type: cell-based
[15] = tested on: neuropilin 2 (NRP2); assay: Microarray gene expression in hiPSC-CMs after TKI treatment; type: cell-based, human; details: 1 μM TKI, 72 hour
[16] = tested on: hiPSC-CMs
[17] = tested on: Axl phosphorylation; assay: Human Phospho-RTK Array in hiPSC-CMs: Axl; type: cell-based; details: 0-1 μM, 72 hours
[18] = tested on: zebrafish heart; details: cited from earlier work
[19] = tested on: VEGFC; assay: RNA-sequencing of hiPSC-CMs treated with sorafenib: VEGFC; type: cell-based, human; details: 5 healthy control hiPSC-CM lines, 1 μM, 72 hours
[20] = quantitative and qualitative viability assays

Compound: CNC(=O)c1ccccc1Sc1ccc2c(/C=C/c3ccccn3)n[nH]c2c1 [axitinib]
- action potential duration [1]: did not alter action potential duration
- toxicity in undifferentiated hiPSCs [2]: extremely toxic to hiPSCs
- contraction irregularities ([3]; clinically-relevant concentrations): Neither DMSO nor axitinib elicited contraction irregularities
- VEGFR2 and PDGFRα phosphorylation ([4]; 0-1 μM, 72 hours, sub-cytotoxic concentrations): the strongest dual-inhibition
- clinical cardiotoxicity in the two kidney cancer patients [5]: no significant clinical cardiotoxicity
- calcium imaging parameters (transient amplitude, transient duration, beating rate) [6]: did not significantly alter parameters such as calcium transient amplitude, transient duration, or beating rate
- difference in cytotoxicity between TKI-receiving patient hiPSC-CMs and healthy control hiPSC-CM lines [7]: did not observe a significant difference in cytotoxicity
- relative cytotoxicity among TKIs in hiPSC-CMs [7]: the least cytotoxic TKI in hiPSC-CMs
- fold enhancement of INSR/IGF1R phosphorylation [8]: two-fold
- INSR and IGF1R phosphorylation [8]: increased INSR and IGF1R phosphorylation

Compound: CCN(CC)CCNC(=O)c1c(C)[nH]c(/C=C2\C(=O)Nc3ccc(F)cc32)c1C [sunitinib]
- clinical cardiotoxicity in the two kidney cancer patients [5]: no significant clinical cardiotoxicity
- difference in cytotoxicity between TKI-receiving patient hiPSC-CMs and healthy control hiPSC-CM lines [7]: did not observe a significant difference in cytotoxicity

Compound: COc1cc2c(Nc3ccc(Br)cc3F)ncnc2cc1OCC1CCN(C)CC1 [vandetanib]
- cellular beating rate (patch clamp) [1]: decreased cellular beating rate
- action potential duration [1]: significantly prolonged action potential duration
- clinical QT interval prolongation and arrhythmias [9]: cause dangerous QT interval prolongation and arrhythmias clinically
- alterations in beating rate relative to LD50 [3]: alterations in hiPSC-CM beating rate and other parameters at doses lower than LD50 cytotoxicity values
- beat rate (calcium imaging) [6]: decreased beat rate
- calcium transient duration [6]: prolonged calcium transient duration

Compound: Cc1ccc(NC(=O)c2ccc(CN3CCN(C)CC3)cc2)cc1Nc1nccc(-c2cccnc2)n1 [imatinib]
- calcium imaging parameters (transient amplitude, transient duration, beating rate) [6]: did not significantly alter parameters such as calcium transient amplitude, transient duration, or beating rate

Compound: IGF1
- rescue of ponatinib toxicity (hiPSC-CM viability) [10]: cardioprotective effect
- rescue of ponatinib toxicity (hiPSC-CM viability) ([10]; listed as IGF): significantly rescued ponatinib toxicity
- phosphorylation of Akt protein network [11]: enhanced phosphorylation of the anti-apoptotic Akt protein network

Compound: Cc1ccc(C(=O)Nc2ccc(CN3CCN(C)CC3)c(C(F)(F)F)c2)cc1C#Cc1cnc2cccnn12 [ponatinib]
- relative cytotoxicity in hiPSC-CFs [12]: the highest cytotoxicities
- mitochondrial stress and contraction abnormalities in hiPSC-CMs [13]: induce mitochondrial stress and elicit contraction abnormalities in hiPSC-CMs
- relative cytotoxicity in hiPSC-ECs [14]: the most cytotoxic TKIs in hiPSC-ECs
- VEGFR2/PDGFR inhibition at nanomolar concentrations [4]: complete VEGFR2/PDGFR inhibition
- increase in expression of neuropilin 2 [15]: two-fold
- LD50 [7]: 4.3 µM
- cytotoxicity in all eleven healthy control hiPSC-CM lines [7, 20]: highly cytotoxic
- fold enhancement of INSR/IGF1R phosphorylation [8]: two-fold
- INSR and IGF1R phosphorylation [8]: increased INSR and IGF1R phosphorylation

Compound: Cc1cn(-c2cc(NC(=O)c3ccc(C)c(Nc4nccc(-c5cccnc5)n4)c3)cc(C(F)(F)F)c2)cn1 [nilotinib]
- cellular beating rate (patch clamp) [1]: decreased cellular beating rate
- action potential duration [1]: significantly prolonged action potential duration
- clinical QT interval prolongation and arrhythmias [9]: cause dangerous QT interval prolongation and arrhythmias clinically
- alterations in beating rate relative to LD50 [3]: alterations in hiPSC-CM beating rate and other parameters at doses lower than LD50 cytotoxicity values
- cardiac safety index ([16]; human, 72 h): ≤ 0.10
- beat rate (calcium imaging) [6]: decreased beat rate
- calcium transient duration [6]: prolonged calcium transient duration

Compound: COc1cc2nccc(Oc3ccc(NC(=O)C4(C(=O)Nc5ccc(F)cc5)CC4)cc3)c2cc1OC [cabozantinib]
- Axl phosphorylation [17]: decreased Axl phosphorylation

Compound: CNC(=O)c1cc(Oc2ccc(NC(=O)Nc3ccc(Cl)c(C(F)(F)F)c3)c(F)c2)ccn1 [regorafenib]
- relative cytotoxicity in hiPSC-CFs [12]: the highest cytotoxicities
- relative cytotoxicity in hiPSC-ECs [14]: the most cytotoxic TKIs in hiPSC-ECs
- cardiac safety index ([16]; value from 0-1, 0.10 = threshold for highly cardiotoxic compounds): below 0.10
- VEGFR2/PDGFR inhibition at nanomolar concentrations [4]: complete VEGFR2/PDGFR inhibition
- increase in expression of neuropilin 2 [15]: two-fold
- LD50 [7]: 7.1 µM
- cytotoxicity in all eleven healthy control hiPSC-CM lines [7, 20]: highly cytotoxic

Compound: C#Cc1cccc(Nc2ncnc3cc(OCCOC)c(OCCOC)cc23)c1 [erlotinib]
- LD50 [7]: 87.60 µM

Compound: CNC(=O)c1cc(Oc2ccc(NC(=O)Nc3ccc(Cl)c(C(F)(F)F)c3)cc2)ccn1 [sorafenib]
- cardiotoxicity in zebrafish heart [18]: induces cardiomyocyte death and contractility defects in the zebrafish heart
- clinical cardiotoxicity ([9]; ref Table S2, 20): causes ventricular dysfunction and heart failure clinically
- increase in expression of neuropilin 2 [15]: two-fold
- cytotoxicity in all eleven healthy control hiPSC-CM lines [7]: highly cytotoxic
- LD50 [7]: 3.4 µM
- VEGFC expression [19]: increased expression

Compound: COc1cccc2c1C(=O)c1c(O)c3c(c(O)c1C2=O)C[C@@](O)(C(=O)CO)C[C@@H]3O[C@H]1C[C@H](N)[C@H](O)[C@H](C)O1 [doxorubicin]
- toxicity in hiPSCs at 0.1 μM [2]: lethal
- toxicity in undifferentiated hiPSCs [2]: substantially enhanced in hiPSCs
- cardiac safety index ([16]; human, 72 h): ≤ 0.10
- LD50 [7]: 0.78 µM

Compound: insulin
- rescue of doxorubicin cytotoxicity in hiPSC-CMs ([10]; co-treatment with doxorubicin): rescued hiPSC-CMs from doxorubicin cytotoxicity
- phosphorylation of Akt protein network [11]: enhanced phosphorylation of the anti-apoptotic Akt protein network
